Structures are written as SMILES. Calls of active or inactive are those of the source.

The target of series [1] is T1, Cathepsin B (Homo sapiens, UniProt P07858). Nature of the series: Time dependent inhibition of human liver cathepsin B using Z-RR-para-nitroanilide as substrate at 500 uM. A digest of the protocol: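 Screening: human liver cathepsin B (175 nM) activated in 100 mM sodium phosphate pH 6.0, 5 mM DTT, 1 mM EDTA, incubated with 500 µM inhibitor (5% DMSO) at 30 °C for 10 min; aliquot diluted 17.5-fold into 3 mM Z-RR-pNA, residual activity from initial rates at 405 nm.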

Series [2] relates to MDA-MB-231. In words: Inhibition of cathepsin in human MDA-MB-231 cells assessed as decrease in cell migratory behavior after 6 hrs by microscopic analysis. The class given is cell-based. A digest of the protocol: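 MDA-MB-231 cells plated as concentric circles through a sedimentation manifold on BSA-coated glass slide; after manifold removal, treated with 0.05% DMSO or inhibitor (10 and 20 µM) for 6 h at 37 °C. Images at t0 and t6; motility taken as change in total area (µm2), mean ± S.D. of triplicates.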

Series [3] concerns the target Cathepsin S (Homo sapiens) (UniProt P25774). In words: Inhibition of cathepsin S in human MDA-MB-231 cells assessed as increase in E-cadherin levels at 1 to 5 uM after 30 mins by Western blotting analysis. The class given is cell-based. For orientation: Immunoblotting shows a protein as a band on a membrane.
The target in series [4] is T1, Cathepsin B. Nature of the series: Inhibition of cathepsin B in human MDA-MB-231 cells assessed as increase in E-cadherin levels at 1 to 5 uM after 30 mins by Western blotting analysis. In kind it is cell-based.
Series [5] concerns MDA-MB-231. Nature of the series: Inhibition of cathepsin in human MDA-MB-231 cells assessed as change in cellular morphology at 20 uM by microscopic analysis. The class given is cell-based.
Series [6] deals with Cathepsin S (Homo sapiens) (UniProt P25774). In words: Inhibition of cathepsin S in human MDA-MB-231 cells assessed as increase in E-cadherin levels after 20 mins by immunofluorescence assay. The class given is cell-based. A digest of the protocol: (§1)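 MDA-MB-231 cells (IMDM, 10% FBS, 37 °C, 5% CO2) on glass coverslips 24 h, treated 20 min at 37 °C with vehicle (0.1% DMSO) or inhibitor. Fixed in 3.7% PFA, permeabilized, blocked, mouse anti-E-cadherin (1:100) overnight at 4 °C, then Alexa 594 secondary, Hoechst nuclei. Mean peripheral fluorescence intensity, 28 cells per condition, three independent experiments.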
Chain of Cathepsin S (Homo sapiens) (P25774 115-331 limits assumed): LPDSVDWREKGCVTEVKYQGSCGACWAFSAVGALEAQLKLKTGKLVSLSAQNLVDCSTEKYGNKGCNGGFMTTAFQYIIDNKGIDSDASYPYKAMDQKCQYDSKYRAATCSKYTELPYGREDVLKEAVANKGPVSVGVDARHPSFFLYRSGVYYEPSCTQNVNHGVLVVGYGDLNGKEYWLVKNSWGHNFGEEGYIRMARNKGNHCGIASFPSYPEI

Series [7] deals with T1, Cathepsin B. In words: Inhibition of cathepsin B in human MDA-MB-231 cells assessed as increase in E-cadherin levels after 20 mins by immunofluorescence assay. In kind it is cell-based. A digest of the protocol:
as §1

The target of series [8] is T1, Cathepsin B. Nature of the series: Inhibition of cathepsin B in human MDA-MB-231 cells using Z-RR-AMC as substrate preincubated for 20 mins prior to substrate addition measured after 10 mins by confocal microscopic analysis. The class given is cell-based. A digest of the protocol: (§2)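 Live-cell confocal imaging of MDA-MB-231 cells on poly-D-lysine glass dishes in phenol-red-free medium with 15 mM HEPES plus Oxyrase/10 mM lactate. Cells treated with 0.1% DMSO or inhibitor 20 min at 37 °C, then Z-RR-AMC (25 µM final) for 10 min. […]; average whole-cell fluorescence, 8-10 cells per experiment, three independent experiments.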

Series [9] can be described thus: Half life of the compound at 2.5 mM at pH 7.4 by NMR spectrophotometric analysis. In kind it is physicochemical. The essentials:
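Hydrolytic stability by NMR: stock in deuterated DMSO added to deuterated phosphate buffer, pH 7.4 (D2O), final 2.5 mM, pseudo-first order. Spectra recorded at intervals; integrations of starting and final species compared, data fitted to single exponential decay, t1/2 = 0.693/k.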

Series [10] addresses T1, Cathepsin B. In words: Inhibition of cathepsin B in human MDA-MB-231 cells using Z-RR-AMC as substrate at 20 uM preincubated for 20 mins prior to substrate addition measured after 10 mins by confocal microscopic analysis. In kind it is cell-based. A digest of the protocol:
as §2

For series [11], the target named is T2, Tyrosine-protein phosphatase non-receptor type 1 (Homo sapiens) (UniProt P18031).
T2 sequence (whole entry): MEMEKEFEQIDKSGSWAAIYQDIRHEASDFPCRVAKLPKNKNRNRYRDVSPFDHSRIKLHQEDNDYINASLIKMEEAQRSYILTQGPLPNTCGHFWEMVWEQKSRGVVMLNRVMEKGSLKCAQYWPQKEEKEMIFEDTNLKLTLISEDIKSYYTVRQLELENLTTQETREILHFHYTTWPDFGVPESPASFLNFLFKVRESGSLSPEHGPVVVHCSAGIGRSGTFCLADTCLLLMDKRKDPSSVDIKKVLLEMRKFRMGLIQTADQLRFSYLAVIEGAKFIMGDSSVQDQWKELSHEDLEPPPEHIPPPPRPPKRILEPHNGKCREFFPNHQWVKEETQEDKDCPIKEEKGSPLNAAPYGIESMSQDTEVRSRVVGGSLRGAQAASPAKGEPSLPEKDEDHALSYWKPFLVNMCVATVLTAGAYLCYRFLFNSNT
In words: Inhibition of human PTP1B.

A further series concerns the target Trypsin (Homo sapiens) (UniProt P07477+P07478+P35030). Nature of the series: Inhibition of trypsin (unknown origin) using N-alpha-benzoyl-DL-arginine-p-nitroanilide as substrate. The class given is protein assay. The essentials:
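Trypsin freshly prepared in 1 mM HCl, pre-activated (190–200 U/µl final), inhibitor added; aliquots at intervals into 67 mM sodium phosphate with 3 mM BAPNA, initial rate at 410 nm. Time-dependent inhibition examined up to 1 mM over 1 h.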

Series [12] deals with T3, Cathepsin G (Homo sapiens) (UniProt P08311).
T3 sequence (whole entry): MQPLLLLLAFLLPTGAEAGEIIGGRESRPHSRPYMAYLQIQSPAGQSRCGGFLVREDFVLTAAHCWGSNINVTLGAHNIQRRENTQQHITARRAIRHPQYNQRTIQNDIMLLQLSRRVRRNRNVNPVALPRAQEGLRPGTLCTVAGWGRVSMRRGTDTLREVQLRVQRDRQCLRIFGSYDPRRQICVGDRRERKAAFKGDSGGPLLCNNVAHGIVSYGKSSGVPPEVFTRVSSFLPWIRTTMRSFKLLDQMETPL
Nature of the series: Inhibition of human cathepsin G using Suc-AAPF-pNA as substrate. A digest of the protocol:
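Human cathepsin G (7.66 nM final) activated 15 min in 20 mM Tris-HCl pH 7.4, 500 mM NaCl; inhibitor added, aliquots at intervals into buffer with 3.4 mM Suc-AAPF-pNA. Time-dependent inhibition examined up to 1 mM over 1 h.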

Series [13] concerns the target Cathepsin D (Homo sapiens) (UniProt P07339). Nature of the series: Inhibition of human cathepsin D using Mca-Gly-Lys-Pro-Ile-Leu-Phe-Phe-Arg-Leu-Lys(Dnp)-D-Arg-NH2 as substrate.
In series [14] the target is Cathepsin S (Homo sapiens) (UniProt P25774). In words: Inhibition of human cathepsin S using Z-VVR-AMC as substrate. The essentials: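 Human cathepsin S (134.6 nM final) activated 10 min in 100 mM potassium phosphate pH 6.5, 5 mM DTT, 5 mM EDTA; inactivated with inhibitor at 75 µM. Aliquots at intervals into buffer (8% DMSO) with 250 µM Z-VVR-AMC, Ex/Em 365/440 nm. Second-order constant = kobs/[I].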

Series [15] deals with T4, Cathepsin F (Homo sapiens) (UniProt Q9UBX1).
T4 sequence (whole entry): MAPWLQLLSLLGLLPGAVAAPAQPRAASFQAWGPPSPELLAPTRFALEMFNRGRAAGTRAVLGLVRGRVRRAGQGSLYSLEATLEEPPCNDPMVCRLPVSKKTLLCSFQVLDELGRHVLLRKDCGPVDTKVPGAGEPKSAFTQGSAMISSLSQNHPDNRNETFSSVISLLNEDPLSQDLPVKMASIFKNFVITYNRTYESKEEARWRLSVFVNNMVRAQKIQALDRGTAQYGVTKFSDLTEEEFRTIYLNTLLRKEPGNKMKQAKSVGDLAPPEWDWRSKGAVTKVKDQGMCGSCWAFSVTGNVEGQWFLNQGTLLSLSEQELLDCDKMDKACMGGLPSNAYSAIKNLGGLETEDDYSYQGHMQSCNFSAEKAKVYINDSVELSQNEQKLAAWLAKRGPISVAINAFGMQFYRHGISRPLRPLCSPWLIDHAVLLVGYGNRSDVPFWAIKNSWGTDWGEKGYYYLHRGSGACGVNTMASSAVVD
In words: Inhibition of human cathepsin F using Z-FR-AMC as substrate. A digest of the protocol:
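Human cathepsin F (10.8 nM final) activated 10 min at 25 °C in 50 mM potassium phosphate pH 6.5, 2.5 mM DTT, 2.5 mM EDTA, 1.0 mg/ml BSA; inhibitor added, aliquots at intervals into assay with 3 µM Z-FR-AMC at 25 °C. Second-order constant = kobs divided by inhibitor concentration.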

In series [16] the target is T1, Cathepsin B. Nature of the series: Inhibition of human liver cathepsin B using Z-RR-para-nitroanilide as substrate. The essentials: (§3)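 Human liver cathepsin B (175 nM final) activated 10 min in 100 mM sodium phosphate pH 6.0, 5 mM DTT, 1 mM EDTA; inhibitor added (5% DMSO, pseudo-first order) at 30 °C. Aliquots diluted 17.5-fold into assay with 3 mM Z-RR-pNA; initial rates at 405 nm give residual activity over time.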

The target in series [17] is T1, Cathepsin B. Nature of the series: Inhibition of human liver cathepsin B in presence of azide ion.
Series [18] concerns the target T1, Cathepsin B. In words: Irreversible inhibition of human liver cathepsin B after 10 mins by mass spectrophotometric analysis. The essentials: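 Activated cathepsin B incubated with inhibitor (800 µM) or 5% DMSO control for 10 min under kinetic-study conditions; samples mixed 1:9 with saturated α-cyano-4-hydroxycinnamic acid and analysed by MALDI mass spectrometry, positive linear mode.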

The target in series [19] is T1, Cathepsin B. Nature of the series: Inhibition of human liver cathepsin B using Z-RR-para-nitroanilide as substrate assessed as first-order inactivation rate constant by Kitz-Wilson plot analysis. The essentials:
(§4)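 Cathepsin B (175 nM, pH 6.0 phosphate, DTT/EDTA, 30 °C, 5% DMSO) inactivated at 25, 50, 75, 100 and 150 µM inhibitor; residual activity with 3 mM Z-RR-pNA at intervals. kobs from single-exponential fit of activity vs time at each concentration; Ki and ki from Kitz–Wilson analysis.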

In series [20] the target is T1, Cathepsin B. In words: Inhibition of human liver cathepsin B using Z-RR-para-nitroanilide as substrate assessed as reversible equilibrium binding constant by Kitz-Wilson plot analysis. A digest of the protocol: as §4
The target in series [21] is T1, Cathepsin B. Nature of the series: Inhibition of human liver cathepsin B using Z-RR-para-nitroanilide as substrate in presence of leupeptin. The essentials:
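Active-site protection: cathepsin B inactivation (175 nM, pH 6.0 phosphate buffer with DTT/EDTA, 30 °C, 5% DMSO) run in presence of leupeptin (40 nM); residual activity measured with 3 mM Z-RR-pNA at 405 nm.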

Series [22] addresses T1, Cathepsin B. Nature of the series: Irreversible inhibition of human liver cathepsin B using Z-RR-para-nitroanilide as substrate measured after dilution of compound-inactivated enzyme complex.
The target of series [23] is T1, Cathepsin B. In words: Time dependent inhibition of human liver cathepsin B using Z-RR-para-nitroanilide as substrate. The essentials:
as §3

Series [24] is filed under the species Homo sapiens. In words: Selectivity ratio of Kinact for human liver cathepsin B to Kinact for human cathepsin D.
For series [25], the species on record is Homo sapiens. Nature of the series: Selectivity ratio of Kinact for human liver cathepsin B to Kinact for human cathepsin S.
The species entered for series [26] is Homo sapiens. In words: Selectivity ratio of Kinact for human liver cathepsin B to Kinact for human cathepsin F.

Chain of Cathepsin D (Homo sapiens) (P07339 65-162 limits assumed): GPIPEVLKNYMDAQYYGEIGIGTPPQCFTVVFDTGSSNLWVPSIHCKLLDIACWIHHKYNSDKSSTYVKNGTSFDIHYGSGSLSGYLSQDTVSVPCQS
Chain of Cathepsin D (Homo sapiens) (P07339 169-412 limits assumed): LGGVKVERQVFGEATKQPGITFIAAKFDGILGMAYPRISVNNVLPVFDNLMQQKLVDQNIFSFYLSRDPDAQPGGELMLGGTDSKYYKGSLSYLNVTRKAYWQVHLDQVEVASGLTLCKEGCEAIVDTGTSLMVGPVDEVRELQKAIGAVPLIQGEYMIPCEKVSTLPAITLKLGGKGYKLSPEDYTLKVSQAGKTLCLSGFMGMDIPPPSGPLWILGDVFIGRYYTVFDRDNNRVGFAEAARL

In the case of `O=S(=O)(c1ccc(Cl)cc1)C1CO1` (stereo not drawn), the inhibition – broadly, the relative decrease from the control value, in per cent – against Cathepsin B [1] was found to be 44%.
As for `COc1cccc(S(=O)(=O)C2CO2)c1` (stereo not drawn), the inhibition at Cathepsin B [1] is 35%.
Take `CCc1ccccc1S(=O)(=O)C1CO1` (stereo not drawn): the inhibition entry is “Dose-dependent effect” in the series with MDA-MB-231 [2]; “Dose-dependent effect” in series [6]; “Dose-dependent effect” at Cathepsin B [7]; “Dose-dependent effect” at Cathepsin B [8]; more than 98% against Cathepsin B [1]. Moreover, the inhibition entry (in series [3]; on Cathepsin B [4]; in the series with MDA-MB-231 [5]; at Cathepsin B [10]; at Cathepsin B [17]; on Cathepsin B [18]) was “Active” each time. Also, the inhibition result on Cathepsin B [22] and at Cathepsin B [23] was “Active” each time. In addition, the half-life (usually the time needed for the level to fall by half in the phase considered) at 2500 µM in series [9] is 3.6 h. For the same molecule, the inhibition entry (in series [11]; at Trypsin (Homo sapiens); in [12]; on Cathepsin B [21]) was “inactive” in each case. The Kinact worked out at 1.08 M⁻¹ s⁻¹ in [13]; 19.9 M⁻¹ s⁻¹ in series [14]; 21.7 M⁻¹ s⁻¹ in series [15]; 40.7 M⁻¹ s⁻¹ at Cathepsin B [16]; 0.21 min⁻¹ on Cathepsin B [19]. The Ki (usually the equilibrium dissociation constant of an inhibitor or competing ligand from its target) at Cathepsin B [20] came out at 86 µM. In addition, the Selectivity ratio in the series listed under Homo sapiens [24] was 38; in the series filed under Homo sapiens [25], 1.9; in the series filed under Homo sapiens [26], 1.9.
As for `O=S(=O)(CC1CO1)c1ccccc1` (stereo not drawn), the inhibition result at Cathepsin B [1] is “inactive”.
At Cathepsin B [1], `O=S(=O)(c1ccc(OC(F)(F)F)cc1)C1CO1` (stereo not drawn) gave an inhibition of 30%.
Consider `Cc1ccc(C)c(S(=O)(=O)C2CO2)c1` (stereo not drawn), for which the inhibition on Cathepsin B [1] was found to be 42%.
Same read-out and setting: under `O=S(=O)(CC1CS1)c1ccccc1` (stereo not drawn) stands “inactive”.

The values above are taken from ChEMBL document CHEMBL2384980, “Development of cell-active non-peptidyl inhibitors of cysteine cathepsins” (Bioorg Med Chem, 2013).
